For data set [1], the system named is LNCaP. Briefly: Antiproliferative activity against human LNCaP cells expressing ALDH1A3 assessed as reduction in cell survival measured after 96 hrs by MTT assay. It is filed as functional, cell-based. The essentials: (§1)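 Adherent prostate cancer cells seeded in 96-well plates, left overnight at 37 °C, 5% CO2, 100% humidity, then exposed to compounds at 12.5–200 μM for 96 h. Read-out: MTT (0.5 mg/mL) added for 4 h at 37 °C, formazan dissolved in DMSO, absorbance at 540 nm. IC50 from five-dose screen.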

Data set [2] has as its system PC-3. Briefly: Antiproliferative activity against human PC-3 cells expressing ALDH1A1 and ALDH3A1 assessed as reduction in cell survival measured after 96 hrs by MTT assay. It is filed as functional, cell-based. As to conditions: PC-3, 96 h. The essentials:
as §1
In general terms: Formazan colour is commonly taken as a measure of viable cells.

Data set [3] deals with DU-145. Description: Antiproliferative activity against human DU145 cells expressing ALDH1A1 assessed as reduction in cell survival measured after 96 hrs by MTT assay. As to conditions: DU-145, 96 h. It is filed as functional, cell-based. Put shortly:
as §1

Data set [4] has as its target T1, Aldehyde dehydrogenase, dimeric NADP-preferring (Homo sapiens) (UniProt P30838).
T1 sequence (whole entry): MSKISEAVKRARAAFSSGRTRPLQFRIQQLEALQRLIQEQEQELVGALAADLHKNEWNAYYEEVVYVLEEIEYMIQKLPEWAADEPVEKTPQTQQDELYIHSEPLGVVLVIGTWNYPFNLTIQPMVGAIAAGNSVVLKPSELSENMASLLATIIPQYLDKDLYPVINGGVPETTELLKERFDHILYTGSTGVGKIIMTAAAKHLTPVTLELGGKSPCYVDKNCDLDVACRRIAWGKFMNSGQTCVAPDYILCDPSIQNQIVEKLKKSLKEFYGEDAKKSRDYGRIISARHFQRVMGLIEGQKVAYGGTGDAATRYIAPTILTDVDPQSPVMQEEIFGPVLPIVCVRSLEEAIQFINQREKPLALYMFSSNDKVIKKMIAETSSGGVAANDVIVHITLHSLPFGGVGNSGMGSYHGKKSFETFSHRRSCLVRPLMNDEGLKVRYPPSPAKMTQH
Briefly: Inhibition of N-terminal-His6 tagged recombinant human ALDH3A1 assessed as remaining enzyme activity by measuring fluorescence of NADPH using 4-NBA and NADP+ as substrate at 10 uM by fluorimetric analysis relative to control. The essentials:
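Single-point screen at 10 μM inhibitor, 1% DMSO final. Enzyme in 50 mM Tris–HCl, 5 mM DTT, pH 8.0, with 1 mM NADP+ and 4-NBA at 31 and 250 μM. NADPH fluorescence (ex 340/em 460 nm) or absorbance at 340 nm. Enzyme kept 50–100-fold below substrate; result is % remaining activity.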

Data set [5] concerns H415. Description: Cytotoxicity against human H415/15 cells assessed as reduction in cell viability incubated for 72 hrs by AlamarBlue staining based analysis. It is filed as functional. Conditions: dose 50-200 µM. Put shortly: (§2)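 Primary prostate epithelial cells (cancer from radical prostatectomy, BPH from transurethral resection) plated 5000 cells/well in SCM for 24 h at 37 °C, 5% CO2, then given inhibitor alone at 50 or 200 μM (200 mM DMSO stocks) for 72 h. Alamar Blue at 10% of volume for 1–4 h. Viability is % of DMSO control; triplicate, mean.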
A general note: Alamar Blue is a resazurin reagent that responds to reducing activity.

Data set [6] deals with H431. Description: Cytotoxicity against human H431/14 LM cells assessed as reduction in cell viability incubated for 72 hrs by AlamarBlue staining based analysis. It is filed as functional. As to conditions: dose 50-200 µM. The essentials: as §2
Data set [7] relates to H517. Description: Cytotoxicity against human H517/15 RM cells assessed as reduction in cell viability incubated for 72 hrs by AlamarBlue staining based analysis. It is filed as functional. As to conditions: dose 50-200 µM. The essentials: as §2
In data set [8] the test system is H568. Briefly: Cytotoxicity against human H568/15 RM cells assessed as reduction in cell viability incubated for 72 hrs by AlamarBlue staining based analysis. It is filed as functional. Conditions: dose 50-200 µM. Put shortly:
as §2

Data set [9] has as its system H488. Briefly: Cytotoxicity against human H488/14 RM cells assessed as reduction in cell viability incubated for 72 hrs by AlamarBlue staining based analysis. It is filed as functional. Conditions: dose 50-200 µM. Put shortly: as §2
The target of data set [10] is T2, Aldehyde dehydrogenase, dimeric NADP-preferring (Homo sapiens, UniProt P30838).
T2 sequence (P30838 whole entry): T1 sequence (whole entry)
Briefly: Substrate activity at N-terminal-His6 tagged recombinant human ALDH3A1 at 10 uM […] by fluorimetric analysis relative to 4-NBA. It is filed as ADME. The essentials: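 Compound at 10 μM used as substrate in place of 4-NBA. Buffer 50 mM Tris–HCl, 5 mM DTT, pH 8.0, with 1 mM NADP+. NADPH fluorescence (ex 340/em 460 nm). Activity given as % of that with 10 μM 4-NBA; mean ± SE.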

The subject of data set [11] is H431. Briefly: Cytotoxicity against human H431/14 LM cells assessed as reduction in cell viability at 50 to 200 uM incubated for 72 hrs in presence of docetaxel by AlamarBlue staining based analysis. Conditions: dose 50-200 µM. It is filed as functional. The essentials: (§3)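 Primary prostate epithelial cells (radical prostatectomy cancer or transurethral resection BPH) seeded at 5000 cells/well in SCM, 24 h at 37 °C, 5% CO2. Treated with inhibitor at 50 or 200 μM plus 1 nM docetaxel (DMSO stocks 200 mM) for 72 h. Alamar Blue added at 10% volume, 1–4 h at 37 °C. Viability is % of DMSO-treated control; triplicate, mean; paired two-tailed t-test.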

Data set [12] relates to H568. Briefly: Cytotoxicity against human H568/15 RM cells assessed as reduction in cell viability at 50 to 200 uM incubated for 72 hrs in presence of docetaxel by AlamarBlue staining based analysis. Conditions: dose 50-200 µM. It is filed as functional. Put shortly: as §3
Data set [13] relates to H488. Description: Cytotoxicity against human H488/14 RM cells assessed as reduction in cell viability at 50 to 200 uM incubated for 72 hrs in presence of docetaxel by AlamarBlue staining based analysis. It is filed as functional. Conditions: dose 50-200 µM. The essentials:
as §3

The subject of data set [14] is H415. Briefly: Cytotoxicity against human H415/15 cells assessed as reduction in cell viability at 50 to 200 uM incubated for 72 hrs in presence of docetaxel by AlamarBlue staining based analysis. It is filed as functional. As to conditions: dose 50-200 µM. Put shortly: as §3
The test system of data set [15] is H517. Description: Cytotoxicity against human H517/15 RM cells assessed as reduction in cell viability at 50 to 200 uM incubated for 72 hrs in presence of docetaxel by AlamarBlue staining based analysis. Conditions: dose 50-200 µM. It is filed as functional. Put shortly:
as §3

In data set [16] the target is T3, Aldehyde dehydrogenase 1A1 (Homo sapiens, UniProt P00352).
T3 sequence (P00352 whole entry): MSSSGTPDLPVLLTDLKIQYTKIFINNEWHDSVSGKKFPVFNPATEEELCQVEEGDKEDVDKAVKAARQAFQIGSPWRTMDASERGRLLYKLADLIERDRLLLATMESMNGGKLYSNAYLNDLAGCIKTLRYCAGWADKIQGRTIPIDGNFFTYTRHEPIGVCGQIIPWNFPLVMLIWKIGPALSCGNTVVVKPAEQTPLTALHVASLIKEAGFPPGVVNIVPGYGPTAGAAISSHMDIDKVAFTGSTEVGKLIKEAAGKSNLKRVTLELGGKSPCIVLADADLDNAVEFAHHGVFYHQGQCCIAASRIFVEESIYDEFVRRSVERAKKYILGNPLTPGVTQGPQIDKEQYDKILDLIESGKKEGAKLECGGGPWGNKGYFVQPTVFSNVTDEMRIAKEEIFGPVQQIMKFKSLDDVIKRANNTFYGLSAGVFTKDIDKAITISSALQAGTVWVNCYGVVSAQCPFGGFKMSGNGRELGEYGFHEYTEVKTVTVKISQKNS
Description: Substrate activity at N-terminal-His6 tagged recombinant human ALDH1A1 at 10 uM […] by fluorimetric analysis relative to hexanal. It is filed as ADME. The essentials:
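Compound at 10 μM used as substrate in place of hexanal. Buffer 50 mM HEPES, 0.5 mM EDTA, 0.5 mM DTT, pH 8.0, with 500 μM NAD+. NADH fluorescence (ex 340/em 460 nm). Activity given as % of that with 10 μM hexanal; mean ± SE.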

For data set [17], the target named is T1, Aldehyde dehydrogenase, dimeric NADP-preferring (Homo sapiens). Description: Inhibition of N-terminal-His6 tagged recombinant human ALDH3A1 using 4-NBA as substrate in absence of NADP+ by fluorimetric analysis. Put shortly: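 The standard 5-min preincubation of enzyme with inhibitor was run without NADP+, and compared with preincubation including cofactor. Fluorimetric NADPH read-out; mean ± SE.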

Each structure is given as a SMILES string. Calls of active or inactive are those of the source. No cut-off for these calls is given here. Bounds are passed on as bounds.

These results are taken from ChEMBL document CHEMBL5046287 (J Med Chem, 2022).

As for `CCCN(CCC)c1ccc(C=O)cc1C`, the IC50 – broadly, the concentration at which inhibition is half-maximal – in [1] worked out at 61 µM; in data set [2], 106 µM; in data set [3], 103 µM. The Activity in [4] was under 15%.
On to `CCCN(CCC)c1ccc(C=O)cc1`, for which the Activity in [4] was under 15%.
Turning to `CCN(CC)c1ccc(C=O)cc1`, the Activity result in data set [5], in data set [6], in [7], in [8] and in data set [9] was “Dose-Dependent Effect” each time.
`CCCN(CCC)c1ccc(C=O)cc1Br`: the Activity in [10] is under 5%; in data set [5], “Dose-Dependent Effect”; in [6] it was “Dose-Dependent Effect”; in data set [7] it was “Dose-Dependent Effect”; in data set [8], “Dose-Dependent Effect”; in data set [9] it was “Dose-Dependent Effect”. Besides, the Activity is under 15% in data set [4] and 3.14% in [16]. In addition, the result in data set [11], in data set [12], in data set [13], in [14] and in data set [15] was Active.
`CCCN(CCC)c1ccc(C=O)cc1OC`: the figures for the IC50 in data set [1], in [2] and in data set [3] were 50 µM, 75 µM and 71 µM, respectively.
For the compound `CCCN(CCC)c1ccc(C=O)cc1[N+](=O)[O-]`, the outcome in [11], in data set [12], in data set [13], in [14] and in [15] was Active. Moreover, the Activity result in data set [5] is “Dose-Dependent Effect”; in data set [6] it was “Dose-Dependent Effect”; in [7], “Dose-Dependent Effect”; in data set [8], “Dose-Dependent Effect”; in data set [9], “Dose-Dependent Effect”; in [4] it was under 15%. Besides, the inhibition entry in [17] is “Active”.
Take `CCCN(CCC)c1ccc(C=O)cc1Cl`: the Activity in data set [4] is under 15%.
